Among the data in ChEMBL document CHEMBL1765020, “Synthesis and structure-affinity relationships of novel dibenzylideneacetone derivatives as probes for β-amyloid plaques” (J Med Chem, 2011) are Ki and Activity values, retold here.

The nature of assay [1]: Displacement of [125I]IMPY from amyloid beta (1 to 42) aggregate after 2 hrs by gamma counting. Summed up:
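Competition binding in 1 mL PBS (0.2 M, pH 7.4). Aggregated Aβ1-42 fibrils (60 nM final) with [125I]IMPY and inhibitor at 10^-5 to 10^-10 M, added in ethanol. Nonspecific binding was defined with 1 μM IMPY. Incubated 2 h at 37 °C with shaking, then vacuum-filtered through glass fibre filters and the bound fraction gamma-counted. IC50 was converted to Ki by Cheng-Prusoff; triplicate, mean ± SD.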

For assay [2], the species on record is Mus musculus. The experiment in a line: Binding affinity to amyloid beta (1 to 42) aggregate in APP/PS1 transgenic C57BL/6 mouse brain after 1 hr by autoradiography. The class given is tissue-based. The note with it: C57BL6, tested as the 18F-labelled form. The procedure, abridged:
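Paraffin brain sections from 12-month-old male C57BL6-APP/PS1 mice, with wild-type male C57BL6 controls, were deparaffinized through xylene and graded ethanol, then held 30 min in PBS (0.2 M, pH 7.4). Sections were incubated 1 h at room temperature with radiotracer (5 μCi/100 μL), washed 3 min in 40% ethanol, rinsed in water, dried and exposed to an imaging plate overnight.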

The species named for assay [3] is Mus musculus. The experiment in a line: Binding affinity to amyloid beta (1 to 42) aggregate in APP/PS1 transgenic C57BL/6 mouse brain by Thioflavin S fluorescent staining assay. The class given is tissue-based. The note with it: C57BL6, tested as the 18F-labelled form. Summed up: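 The same Tg mouse sections used for autoradiography were stained with thioflavin S to locate plaques. Fluorescence was viewed by microscope: excitation 400–440 nm, dichroic 455 nm, long-pass 470 nm.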

Assay [4] concerns the target Amyloid-beta precursor protein (Homo sapiens) (UniProt P05067). The experiment in a line: Binding affinity to amyloid beta (1 to 42) aggregate in Alzheimer disease patient brain by immunohistochemical staining using amyloid beta antibody. The note with it: tested as the 18F-labelled form. Summed up:
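Plaque presence and location in the AD patient temporal-lobe sections were confirmed by immunohistochemistry with monoclonal anti-Aβ1-42 antibody BC05.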

pKi: −log10 of the molar value. Active and inactive are the calls of the source. The calls are words filed in the database; no cut-off is given here.

Sequence of Amyloid-beta precursor protein (Homo sapiens) (P05067 whole entry): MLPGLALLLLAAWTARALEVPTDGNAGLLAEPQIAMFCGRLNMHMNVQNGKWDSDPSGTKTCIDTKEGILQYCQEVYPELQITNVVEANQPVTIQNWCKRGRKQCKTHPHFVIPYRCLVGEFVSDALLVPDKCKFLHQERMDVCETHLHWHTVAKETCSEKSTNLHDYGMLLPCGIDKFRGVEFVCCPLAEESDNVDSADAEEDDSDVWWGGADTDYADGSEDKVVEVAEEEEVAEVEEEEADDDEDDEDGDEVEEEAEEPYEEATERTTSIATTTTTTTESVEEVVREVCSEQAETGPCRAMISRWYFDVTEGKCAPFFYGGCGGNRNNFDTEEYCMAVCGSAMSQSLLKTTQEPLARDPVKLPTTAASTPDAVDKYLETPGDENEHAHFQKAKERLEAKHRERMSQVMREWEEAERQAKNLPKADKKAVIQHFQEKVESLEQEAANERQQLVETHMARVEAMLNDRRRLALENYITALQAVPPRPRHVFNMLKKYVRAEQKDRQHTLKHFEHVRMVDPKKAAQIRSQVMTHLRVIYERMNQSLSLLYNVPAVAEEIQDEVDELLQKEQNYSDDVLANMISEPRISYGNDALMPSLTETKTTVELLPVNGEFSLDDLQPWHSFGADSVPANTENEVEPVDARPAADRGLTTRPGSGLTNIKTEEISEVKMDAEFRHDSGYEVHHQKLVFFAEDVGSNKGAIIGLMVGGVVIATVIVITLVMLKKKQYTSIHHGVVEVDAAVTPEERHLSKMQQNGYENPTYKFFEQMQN

By pKi is commonly meant −log10 of the Ki, conventionally taken in molar units. The low end stands for a large Ki, the high end for a small Ki. `CN(C)c1ccc(/C=C/C(=O)/C=C/c2ccc(OCCOCCOCCF)cc2)cc1` gave a negative logarithm of the Ki (pKi) in assay [1] of 8.16. Further, the outcome in assay [2], in assay [3] and in assay [4] was Active.
